Measurements taken from the EternaBench riboswitch data.

Tests used:
[1] = test system: MS2 coat protein; test: apparent Kd, MS2 coat protein; higher = weaker binding; RNA-MaP array
Outline: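 The designed RNAs, transcribed from sequenced DNA templates on an Illumina sequencing chip, were incubated with fluorescently labeled MS2 coat protein at room temperature. Protein ranged from 1.5 nM to 3 μM, with 0.8–1.5 h incubation at the lowest and 10–20 min at the highest concentrations, in Tris-HCl pH 7.5 buffer with KCl, MgCl2, BSA, DTT, tRNA and Tween20, with or without input ligand. The median of per-cluster binding-curve fits gives the apparent Kd, and designs measured on fewer than 10 clusters were excluded.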

[2] = test system: MS2 coat protein; test: apparent Kd, MS2 coat protein; higher = weaker binding; RNA-MaP array; FMN 200 µM where present
Outline: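 The apparent Kd comes from binding curves fitted cluster by cluster, filtered, and summarised as a median. Those curves followed SNAP-549-labelled MS2 coat protein from 0.7 or 1.5 nM, doubling to 3 µM, on Illumina sequencing-chip clusters where stalled E. coli RNA polymerase had transcribed the designs, without and then with constant ligand. The buffer was 100 mM Tris-HCl pH 7.5, 80 mM KCl, 4 mM MgCl2, BSA, DTT, yeast tRNA and Tween-20, and green signal was normalised to red-channel RNA signal and control-cluster median Fmax.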

[3] = designed as: ON switch for flavin mononucleotide, no ligand
[4] = ligand present: flavin mononucleotide, designed as: ON switch for flavin mononucleotide
[5] = designed as: OFF switch for flavin mononucleotide, no ligand
[6] = ligand present: flavin mononucleotide, designed as: OFF switch for flavin mononucleotide
[7] = designed as: ON switch for theophylline, no ligand
[8] = ligand present: theophylline, designed as: ON switch for theophylline
[9] = designed as: ON switch for tryptophan, no ligand
[10] = ligand present: tryptophan, designed as: ON switch for tryptophan
[11] = designed as: OFF switch for tryptophan, no ligand
[12] = ligand present: tryptophan, designed as: OFF switch for tryptophan

AAAACAUGAGGAUCACCCAUGUUGAUCAAACACCAGACCAAGAGAAGGAUCAGCACCGAGUGAUGAAAGGAUAUCUAUUAACGG
apparent Kd [1, 3]: 39.2 nM
apparent Kd [1, 4]: 23.8 nM

AAAGAACAAGGAUAUACAUGAGGAUCACCCAUGUCACAGAUAGUAGAACCACAAGCAUGUAGAAGGUGAGUCUA
apparent Kd [1, 5]: 11.5 nM
apparent Kd [1, 6]: 9.61 nM

AAAGGUUGAGGAUAUCAUCCUCCAAACAUGAGGAUCACCCAUGUUGAUCUUCACGUACGAUGAGAAGGCAACACCU
apparent Kd [1, 5]: 585 nM
apparent Kd [1, 6]: 683 nM

AACAGAAGACAGGAUAUUACUUAACCAGUAUUGUAAGAAGGGUCGACAUGAGGAUCACCCAUGUGAUCAUACUG
apparent Kd [1, 5]: 48.8 nM
apparent Kd [1, 6]: 47 nM

AACAGACGAGACGAUACCAGUCUCUUAGCGCACAUGAGGAUCACCCAUGUUGGCAAGCUCGACCCUUGGCAGCGUACCUUUGAUC
apparent Kd [1, 7]: 24.4 nM
apparent Kd [1, 8]: 14 nM

AACAGUAUUAUAGAUACCAGCAGGUCAUAAGACAUGAGGAUCACCCAUGUGAAUGAGGUAUGCCCUUGGCAGCUAUGAGGUCCUC
apparent Kd [1, 7]: 173 nM
apparent Kd [1, 8]: 128 nM

AAGGAGGAGCAAGGAUAUCAGUGUAUACGCCACAUGAGGAUCACCCAUGUCCGGAGCGAGAUUCCUGAGAAGGUGCCGCCUAGC
apparent Kd [1, 3]: 7.25 nM
apparent Kd [1, 4]: 6.47 nM

AAGUCGCAAGGAUAUACAGUAAGGGUUCGGAUGGGAAGCUUACAUGAGGAUCACCCAUGUAGAAGGUGCAUUCA
apparent Kd [1, 5]: 26.9 nM
apparent Kd [1, 6]: 31.4 nM

AAUCAACUUAGAGGAUAUAAGCUUAAAAUAGGGUUAGAAGGCUAUGGUACUAAUGAUCCGUCAACAUGAGGAUCACCCAUGUAG
apparent Kd [1, 5]: 45 nM
apparent Kd [1, 6]: 37.2 nM

AAUCGCCGUAAGAAGGCCACAUAAACAUGAGGAUCACCCAUGUACAGGCGACCUUUAUAUAAUGUGGAGGAUAUUAACUGCUUC
apparent Kd [1, 5]: 36.2 nM
apparent Kd [1, 6]: 90.5 nM

AAUUGUGCAGGAUAUUCACAGGUGAACAUGAGGAUCACCCAUGUAGCAUGAGGUGUAAUCGAAGAAGGGCAGGUCC
apparent Kd [1, 5]: 109 nM
apparent Kd [1, 6]: 72.8 nM

ACACACAUGAGGAUCACCCAUGUCUAUAUACGAGGACCGGUACGGCCGCCACUCGUGAGAUCGCGAGAGACAGCUUUGGGCUAGU
apparent Kd [1, 9]: 14.6 nM
apparent Kd [1, 10]: 19.2 nM

ACAUAUUCCAGAGGAUAUUGUGGUAUCCAGUUAAGGAGAUCUUACAUGAGGAUCACCCAUGUGGACAAGAAGGCUGAACGCUCC
apparent Kd [1, 3]: 21.6 nM
apparent Kd [1, 4]: 14.7 nM

ACAUGAGGAUCACCCAUGUAAACAAGGUUGGAGACCCGCAAUGAGGAUAUCAUAAAGAAACCCAAUGAGAAGGCAUGAUCACAA
apparent Kd [1, 3]: 22.3 nM
apparent Kd [1, 4]: 17.2 nM

ACCAGGCAAGGAUAUGGUUCUGUAAACAUGAGGAUCACCCAUGUAUUUAAUUCAUGUUGGCCAGAAGGUGCUUUCG
apparent Kd [1, 5]: 14.8 nM
apparent Kd [1, 6]: 13.3 nM

ACCGUAUGGGAGAAGGAACUAUGUUAGACAUGAGGAUCACCCAUGUUCCAGAAUGUAGGGCUCAGUUAGGAUAUCCAAUUCAGA
apparent Kd [1, 5]: 11.1 nM
apparent Kd [1, 6]: 21.8 nM

ACCUUACAUGAGGAUCACCCAUGUCGUGAUACCAGAAACCACGUAUUCCCUUGGCAGCACACCCGUGAUGAGAUUGUCGGUUUUG
apparent Kd [1, 7]: 57.4 nM
apparent Kd [1, 8]: 88 nM

ACGCGUUCACAGAAGGCCUACAAAAUUACAUUAGGAGGAUAUGUUACAUGAGGAUCACCCAUGUCAUGGCUGUGUCUCGGUAUC
apparent Kd [1, 5]: 30.8 nM
apparent Kd [1, 6]: 41.4 nM

ACGGCAUGGAAGAAGGAGUACAUGAGGAUCACCCAUGUAGGGUAGCGCGUCCACAUCCAAUAAGACUAGGAUAUUCUUGCAGAU
apparent Kd [1, 5]: 39.8 nM
apparent Kd [1, 6]: 83.2 nM

ACUCAUGCAAAGGAUAUAACAGUUACAGACUGAUUAGAAGGUUGGACAUGAGGAUCACCCAUGUACGACGCGGU
apparent Kd [1, 5]: 9.13 nM
apparent Kd [1, 6]: 28.4 nM

ACUCCACAUGAGGAUCACCCAUGUUAUAAGUAGGUAGGAUAUCACACAAACUUACAUGGAUGAGAAGGACCGGUCC
apparent Kd [1, 3]: 328 nM
apparent Kd [1, 4]: 210 nM

ACUGCGCACGGGCUCCACAUGAGGAUCACCCAUGUUGAACUGAGAAGGGAAAGAAGAAACUACAUUCAGGAUAUCAUUUCACCA
apparent Kd [1, 5]: 44.5 nM
apparent Kd [1, 6]: 46.6 nM

AGAACCCAGUAAGGAUAUGAUGAGUCUAUACAACAUGAGGAUCACCCAUGUCCGAGGAAACUAGAUCAGAAGGUACAAGAAAAG
apparent Kd [1, 3]: 73.8 nM
apparent Kd [1, 4]: 17.6 nM

AGAAGGGACGAGAAGGUACGAUCGAGUAAACUAUGAUAUGGGCACAUGAGGAUCACCCAUGUAUGUAAGGAUAUCGCAUCUCCA
apparent Kd [1, 3]: 50.5 nM
apparent Kd [1, 4]: 41.1 nM

AGAAUGACAAAAUUGCAACAUGAGGAUCACCCAUGUGAUACAAGAAGGACAAACCGCUCAAGAGUGUAGGAUAUUGUGGAAAUC
apparent Kd [1, 3]: 25.6 nM
apparent Kd [1, 4]: 19.6 nM

AGACAAAAGGAGAAGGAGGUAAAGAUAUAAAGGUGAAGUAAUGGACAUGAGGAUCACCCAUGUACCUAGGAUAUCCAGGGCGAU
apparent Kd [1, 5]: 26.8 nM
apparent Kd [1, 6]: 33.6 nM

AGAUUUGCAGGAUAUACCGGUACAAACAUGAGGAUCACCCAUGUAACGCAUGGUCAGUGAGUAGAAGGGCACGUAG
apparent Kd [1, 5]: 31.4 nM
apparent Kd [1, 6]: 24 nM

AGCCCACAUGAGGAUCACCCAUGUACUUGGUCCUCAGGAUAUCUAGUUCCAUAUUACAAAAGAGAAGGGAGGAUUG
apparent Kd [1, 3]: 110 nM
apparent Kd [1, 4]: 14.6 nM

AGCUAUUUUUGGGAGGAUAUUAUGAGCAGUACAUGAGGAUCACCCAUGUUAGUAAUAUACAUUGGUAAGAAGGCCCAAUCAUAAGG
apparent Kd [1, 3]: 34.6 nM
apparent Kd [1, 4]: 25.1 nM

AGGAAAGAAGAAGGAUAUCAGUUACGGACAUGAGGAUCACCCAUGUACGUAGGGUGAACCCUGAUUGAGAAGGUCUGUGUUUUA
apparent Kd [1, 3]: 23.1 nM
apparent Kd [1, 4]: 13.4 nM

AGGAAUGUCACGGCCGCCACUGACGCUAAAAUGGGCUCGAGCCGACAUGAGGAUCACCCAUGUUCCAGGACCGGGUGAAUCCUGG
apparent Kd [1, 9]: 174 nM
apparent Kd [1, 10]: 123 nM

AGUCCUCUGUACCCUGAUGCCCUCACUUUACGAGGACCGGUACGGCCGCCACUCGAAUCCCAACAUGAGGAUCACCCAUGUCGAC
apparent Kd [1, 11]: 34.8 nM
apparent Kd [1, 12]: 39.7 nM

AGUCUUCUCGUAAGGAUAUUUAGGAAUUCAUCUCCAAAGAAGGUACAUGAGGAUCACCCAUGUGAAGGGCUUUU
apparent Kd [1, 5]: 12.8 nM
apparent Kd [1, 6]: 24.8 nM

AUAACACAUGAGGAUCACCCAUGUAAGGAUAUAGUAGCAAUGGAAAGAAAUCUAUCCUCUAGAAGGUACACGGC
apparent Kd [1, 5]: 18.5 nM
apparent Kd [1, 6]: 15.3 nM

AUAACUGCAGGAUAUACAGGAACGCCUAGAAGGAUCCUGGAACAUGAGGAUCACCCAUGUAGAAGGGCACGUUU
apparent Kd [1, 5]: 12.3 nM
apparent Kd [1, 6]: 14.4 nM

AUACCACCUUCGGCCGCCACUAUGUAUGGGUUCCCAACGUUGAAGGACAUGAGGAUCACCCAUGUUAGGACCGGGAAAAGUGCCU
apparent Kd [1, 11]: 87.9 nM
apparent Kd [1, 12]: 161 nM

AUAGAGGAUAAAGGAUAUGAGGUGAACAUCGAUUCAGAAGGUUAUCAGGAUACAUGAGGAUCACCCAUGUUUCCUUUGCUGUUG
apparent Kd [1, 3]: 38.5 nM
apparent Kd [1, 4]: 22.9 nM

AUAGUGUAAGGAUAUGUAGAGAGCUAGAAAAUACAAACAAUACAGAAGGUACAUGAGGAUCACCCAUGUGAUUG
apparent Kd [1, 5]: 14.4 nM
apparent Kd [1, 6]: 26.3 nM

AUAUAAUCAGGAUAUACAUGUUUCUUUAACACCGAGGCCGUACAUGAGGAUCACCCAUGUAGAAGGGAUUGCGG
apparent Kd [1, 5]: 6.95 nM
apparent Kd [1, 6]: 6.32 nM

AUAUCUUCCACGGCCGCCACUGAAUGGUGCCCAAGGUCGAUCGCAGACAUGAGGAUCACCCAUGUCAGGACCGGGUGGUACUACG
apparent Kd [1, 11]: 14.7 nM
apparent Kd [1, 12]: 33 nM

AUGAGAUGAGGAUAUACUGGGUCCGCAUUAGAAACUUAUCAACAUGAGGAUCACCCAUGUAGAAGGCAUGUGAG
apparent Kd [1, 5]: 25.4 nM
apparent Kd [1, 6]: 83.2 nM

AUGUUCGUAAAGAAGGAUCAGGUGAUAUAUGUCAACAUGAGGAUCACCCAUGUGCGGGACGUAAGAUAGGAUAUUUGAGAUCAU
apparent Kd [1, 5]: 14.3 nM
apparent Kd [1, 6]: 10.8 nM

UUUUCCAAUCAAGGAUAUGUAUUAAAGAUUUGAAAACAUGAGGAUCACCCAUGUAUAUGGUGGGAACAGAAGGUGAAUAAGUAA
apparent Kd [2, 5]: 221 nM
apparent Kd [2, 6]: 231 nM

UUUUCGAACCGAGGAUAUCCUUAUAAGAAACAUGAGGAUCACCCAUGUAAAGGGAAUUAUUUGUAGGAGAAGGCGGAUUUUGUU
apparent Kd [2, 3]: 44.4 nM
apparent Kd [2, 4]: 29.9 nM

UUUUGACAUGAGGAUCACCCAUGUGAGGAUAUGGAGCGCGACCGCGCGGUCGCGUACACCAGAAGGCGCAGGAA
apparent Kd [2, 5]: 40.3 nM
apparent Kd [2, 6]: 70.8 nM

UUUUUACAUGAGGAUCACCCAUGUCAGGAUAUGGUUAUAUUUUAUUAUUUUAUUUUUUCCAGAAGGGACUAUUA
apparent Kd [2, 5]: 343 nM
apparent Kd [2, 6]: 162 nM

UUUUUAUAAGAGAAGGAGGACUUCAUGAGGAUCACCCAUGUGUUAGUACUUAGGAUAUUUAAUAACAUGAGGAUCACCCAUGUC
apparent Kd [2, 3]: 49.4 nM
apparent Kd [2, 4]: 49.2 nM

UUUUUAUGAGAGAAGGAGGACUUCAUGAGGAUCACCCAUGUGUUAGUACUUAGGAUAUUUAAUAACAUGAGGAUCACCCAUGUC
apparent Kd [2, 3]: 51.1 nM
apparent Kd [2, 4]: 48.6 nM

UUUUUCUCAGGAUAUACAUGAGGAUCACCCAUGUAUAUUAGUGAUAAUACAUGGGAAUGUAGAAGGGAGCUCAU
apparent Kd [2, 5]: 164 nM
apparent Kd [2, 6]: 123 nM

UUUUUGUCAGGAUAUGACUAGAUGCACGUUAGUGUAUUUACUUAGAAGGGACAUGAGGAUCACCCAUGUAUUCC
apparent Kd [2, 5]: 30.7 nM
apparent Kd [2, 6]: 26.7 nM

UUUUUGUCAGGAUAUGACUAGAUGCACGUUAGUGUGUUUACUUAGAAGGGACAUGAGGAUCACCCAUGUAUUCC
apparent Kd [2, 5]: 28.9 nM
apparent Kd [2, 6]: 24.1 nM

UUUUUGUCAGGAUAUGAUUAGAUCUACUUUUGUAGAUCUAAUCAGAAGGGACAUGAGGAUCACCCAUGUAGUUU
apparent Kd [2, 5]: 37.2 nM
apparent Kd [2, 6]: 152 nM
